Results on three compounds are retold here after ChEMBL document CHEMBL1909519, “L-Proline anchored multicomponent synthesis of novel pyrido[2,3-a]carbazoles; investigation of in vitro antimicrobial, antioxidant, cytotoxicity and structure activity relationship studies” (Eur J Med Chem, 2011).

The structures appear in SMILES notation. In brackets after ≈: the same amount, converted by molar mass.

Experiment [1] concerns Aspergillus niger. The experiment can be described thus: Antifungal activity against Aspergillus niger at 30 ug/ml after 48 hrs by agar disk diffusion assay. The experiment is classed as functional. Particulars: read-out: DIZ. A digest of the protocol: (§1)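 Agar well diffusion on Sabouraud dextrose agar; fungal strains obtained from a hospital. Compounds dissolved in DMSO, with DMSO as negative control and fluconazole ([…]) as positive control. Plates incubated at 28 ± 2 °C for 48 h. Activity taken as the diameter of the inhibition zone, in mm.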

Experiment [2] has as its system Candida albicans. The experiment can be described thus: Antifungal activity against Candida albicans AT 30 ug/ml after 48 hrs by agar disk diffusion assay. The experiment is classed as functional. The settings on record: read-out: DIZ. A digest of the protocol: as §1
Experiment [3] has as its system Aspergillus niger. The experiment can be described thus: Antifungal activity against Aspergillus niger after 48 hrs by agar disk diffusion assay. The experiment is classed as functional. A digest of the protocol: (§2)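 Fungal isolates (PSG Hospital, Coimbatore) grown on Sabouraud dextrose agar; agar well diffusion with compounds in DMSO at 0 (control), 25, 50, 75, 100. DMSO negative control, fluconazole ([…]) positive control. Plates held 28 ± 2 °C for 48 h; zone of inhibition diameter recorded in mm.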

The test system of experiment [4] is Candida albicans. The experiment can be described thus: Antifungal activity against Candida albicans after 48 hrs by agar disk diffusion assay. The experiment is classed as functional. In short, it runs like this:
as §2

Experiment [5] has as its system Enterococcus faecalis. The experiment can be described thus: Antibacterial activity against Enterococcus faecalis after 24 hrs by agar disk diffusion assay. The experiment is classed as functional. A digest of the protocol:
(§3)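 Agar well diffusion on nutrient agar against Gram-positive clinical isolates (PSG Hospital, Coimbatore). Compounds in DMSO tested at 0 (control), 25, 50, 75, 100; DMSO as solvent and negative control; ciprofloxacin ([…]) as positive control. Plates incubated 37 ± 2 °C, 24 h; zone of inhibition diameter read in mm.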

Experiment [6] has as its system Escherichia coli. Briefly: Antibacterial activity against Escherichia coli after 24 hrs by agar disk diffusion assay. The experiment is classed as functional. In short, it runs like this: (§4)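 Gram-negative clinical isolates (PSG Hospital, Coimbatore) tested by agar well diffusion on nutrient agar. Compounds dissolved in DMSO at 0 (control), 25, 50, 75, 100; DMSO was the negative control and ciprofloxacin ([…]) the positive control. Incubation 37 ± 2 °C for 24 h, then inhibition zone diameter measured in mm.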

Experiment [7] relates to Enterococcus faecalis. Briefly: Antibacterial activity against Enterococcus faecalis at 30 ug/ml after 24 hrs by agar disk diffusion assay. The settings on record: read-out: DIZ.
The subject of experiment [8] is Staphylococcus aureus. Briefly: Antibacterial activity against Staphylococcus aureus after 24 hrs by agar disk diffusion assay. The experiment is classed as functional. In short, it runs like this: as §3
Experiment [9] has as its system Klebsiella pneumoniae. The experiment can be described thus: Antibacterial activity against Klebsiella pneumoniae after 24 hrs by agar disk diffusion assay. The experiment is classed as functional. In short, it runs like this:
as §4

For experiment [10], the system named is Staphylococcus aureus. Briefly: Antibacterial activity against Staphylococcus aureus at 30 ug/ml after 24 hrs by agar disk diffusion assay. Particulars: read-out: DIZ; call rule not given here.
Experiment [11] relates to Escherichia coli. Briefly: Antibacterial activity against Escherichia coli at 30 ug/ml after 24 hrs by agar disk diffusion assay. The settings on record: read-out: DIZ.
For experiment [12], the system named is Klebsiella pneumoniae. The experiment can be described thus: Antibacterial activity against Klebsiella pneumoniae at 30 ug/ml after 24 hrs by agar disk diffusion assay. The settings on record: read-out: DIZ.
The nature of experiment [13]: Cytotoxicity against human SK-MEL-12 cells up to 50 ug/ml after 48 hrs by SRB assay. The experiment is classed as functional, cell-based. In short, it runs like this: (§5)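 Cells in RPMI-1640 with 10% heat-inactivated FBS, 1 mM NaHCO3, 2 mM L-glutamine, 37 °C, 5% CO2; seeded (B16F10 5 × 10⁴ cells/mL, others 1 × 10⁵ cells/mL), 24 h, then compounds in DMSO at 1.56–50 for 48 h, triplicate wells. TCA fixation, SRB staining 30 min, tris extraction, OD 520 nm; IC50 by linear regression, mean ± SD of three independent experiments; cisplatin positive control.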

Experiment [14] deals with Aspergillus niger. Briefly: Antifungal activity against Aspergillus niger at 100 ug/ml after 48 hrs by agar disk diffusion assay. The experiment is classed as functional. Particulars: read-out: DIZ. A digest of the protocol:
as §2

In experiment [15] the test system is Klebsiella pneumoniae. The experiment can be described thus: Antibacterial activity against Klebsiella pneumoniae at 100 ug/ml after 24 hrs by agar disk diffusion assay. The experiment is classed as functional. Particulars: read-out: DIZ. A digest of the protocol: as §4
For experiment [16], the system named is A549. The experiment can be described thus: Cytotoxicity against human A549 cells after 48 hrs by SRB assay. The experiment is classed as functional, cell-based. The settings on record: A549, 48 h. A digest of the protocol: as §5
Experiment [17] deals with Escherichia coli. The experiment can be described thus: Antibacterial activity against Escherichia coli at 100 ug/ml after 24 hrs by agar disk diffusion assay. The experiment is classed as functional. The settings on record: read-out: DIZ. In short, it runs like this: as §4
Experiment [18] has as its system Candida albicans. Briefly: Antifungal activity against Candida albicans at 100 ug/ml after 48 hrs by agar disk diffusion assay. The experiment is classed as functional. Particulars: read-out: DIZ. A digest of the protocol: as §2
Experiment [19] deals with Enterococcus faecalis. The experiment can be described thus: Antibacterial activity against Enterococcus faecalis at 100 ug/ml after 24 hrs by agar disk diffusion assay. The experiment is classed as functional. The settings on record: read-out: DIZ. A digest of the protocol:
as §3

In experiment [20] the test system is Staphylococcus aureus. Briefly: Antibacterial activity against Staphylococcus aureus at 100 ug/ml after 24 hrs by agar disk diffusion assay. The experiment is classed as functional. Particulars: read-out: DIZ. In short, it runs like this: as §3
Experiment [21] relates to Radical scavenging activity. The experiment can be described thus: Antioxidant activity assessed as DPPH radical scavenging activity after 30 mins by micro plate reader. The experiment is classed as functional. In short, it runs like this: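 DPPH assay: various compound concentrations brought to volume with ethanol, mixed with 0.1 mM ethanolic DPPH alongside vitamin C standard; shaken 30 min at 24 °C, absorbance read at 517 nm; concentration giving 50% decrease determined.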

For experiment [22], the system named is B16-F10. The experiment can be described thus: Cytotoxicity against mouse B16F10 cells after 48 hrs by SRB assay. The experiment is classed as functional, cell-based. Particulars: B16-F10, 48 h. A digest of the protocol:
as §5

Experiment [23] concerns SK-OV-3. Briefly: Cytotoxicity against human SKOV3 cells up to 50 ug/ml after 48 hrs by SRB assay. The experiment is classed as functional, cell-based. A digest of the protocol: as §5
The test system of experiment [24] is HCT-15. Briefly: Cytotoxicity against human HCT15 cells after 48 hrs by SRB assay. The experiment is classed as functional, cell-based. Particulars: HCT-15, 48 h. A digest of the protocol:
as §5

In the case of `OC(Cn1cncn1)(Cn1cncn1)c1ccc(F)cc1F` [FLUCONAZOLE], the figures for the zone of inhibition at 30 µg/mL in experiment [1] and in [2] were 19 mm and 22 mm, respectively. Further, the minimal inhibitory concentration (MIC) in experiment [3] and in experiment [4] was 12.5 µg/mL (≈ 40.8 µM) in each case.

Regarding `O=C(O)c1cn(C2CC2)c2cc(N3CCNCC3)c(F)cc2c1=O` [CIPROFLOXACIN], the MIC in experiment [5], in experiment [6], in experiment [8] and in experiment [9] was 12.5 µg/mL (≈ 37.7 µM) each time. The zone of inhibition at 30 µg/mL in [7] was found to be 29 mm; in [10], 28 mm; in experiment [11], 27 mm; in experiment [12], 30 mm.

For the compound `Cc1ccc2[nH]c3c(c2c1)CCc1c-3nc(N)c(C#N)c1-c1ccccc1`, the MIC in experiment [5] is 100 µg/mL (≈ 285 µM); in experiment [6] it was 100 µg/mL (≈ 285 µM); in [8], 100 µg/mL (≈ 285 µM); in [9], 100 µg/mL (≈ 285 µM); in experiment [3], greater than 100 µg/mL; in [4], greater than 100 µg/mL. Further, the concentration for half-maximal inhibition (IC50) result in [13] is “Not Active”; in [16], 49.2 µg/mL (≈ 141 µM); in experiment [21] it was 205.5 µg/mL (≈ 586 µM); in experiment [22], 47.6 µg/mL (≈ 136 µM); in experiment [23], “Not Active”; in experiment [24], 44.9 µg/mL (≈ 128 µM). Also, the zone of inhibition at 100 µg/mL in experiment [14] came to 4 mm; in experiment [15] it was 15 mm; in experiment [17], 16 mm; in experiment [18] it was 3 mm; in experiment [19], 14 mm; in experiment [20] it was 12 mm.
